# From ChEMBL document CHEMBL1156792, “Application of the dipeptidyl peptidase IV (DPPIV/CD26) based prodrug approach to different amine-containing drugs” (J Med Chem, 2010)
# B1: Dipeptidyl peptidase 4 (Homo sapiens), P27487 (protein)
# chain: MKTPWKVLLGLLGAAALVTIITVPVVLLNKGTDDATADSRKTYTLTDYLKNTYRLKLYSLRWISDHEYLYKQENNILVFNAEYGNSSVFLENSTFDEFGHSINDYSISPDGQFILLEYNYVKQWRHSYTASYDIYDLNKRQLITEERIPNNTQWVTWSPVGHKLAYVWNNDIYVKIEPNLPSYRITWTGKEDIIYNGITDWVYEEEVFSAYSALWWSPNGTFLAYAQFNDTEVPLIEYSFYSDESLQYPKTVRVPYPKAGAVNPTVKFFVVNTDSLSSVTNATSIQITAPASMLIGDHYLCDVTWATQERISLQWLRRIQNYSVMDICDYDESSGRWNCLVARQHIEMSTTGWVGRFRPSEPHFTLDGNSFYKIISNEEGYRHICYFQIDKKDCTFITKGTWEVIGIEALTSDYLYYISNEYKGMPGGRNLYKIQLSDYTKVTCLSCELNPERCQYYSVSFSKEAKYYQLRCSGPGLPLYTLHSSVNDKGLRVLEDNSALDKMLQNVQMPSKKLDFIILNETKFWYQMILPPHFDKSKKYPLLLDVYAGPCSQKADTVFRLNWATYLASTENIIVASFDGRGSGYQGDKIMHAINRRLGTFEVEDQIEAARQFSKMGFVDNKRIAIWGWSYGGYVTSMVLGSGSGVFKCGIAVAPVSRWEYYDSVYTERYMGLPTPEDNLDHYRNSTVMSRAENFKQVEYLLIHGTADDNVHFQQSAQISKALVDVGVDFQAMWYTDEDHGIASSTAHQHIYTHMSHFIKQCFSLP
# Tests used:
# [1] = substrate: CC(C)[C@H](N)C(=O)N1CCC[C@H]1C(=O)N[C@H](C(=O)N1CCC[C@H]1C(=O)Nc1ncnc2c1ncn2[C@@H]1O[C@H](CO)[C@@H](O)[C@@H]1O)C(C)C; experiment: (§1) Activity of human recombinant CD26 assessed as hydrolysis
# Outline: (§2)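 Human recombinant CD26 (Sf9-expressed) was incubated with prodrug at several levels (2–50 μM, or 50–1000 μM for the AspPro conjugate). Hydrolysis was quantified by RP-8 HPLC at 15, 30 and 45 min. Km and Vmax were calculated at each time point and averaged over the three, with at least two to three independent experiments.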
# [2] = substrate: CC(C)[C@H](N)C(=O)N1CCC[C@H]1C(=O)Nc1ccc2ncccc2c1; experiment: as §1; outline: as §2
# [3] = substrate: COc1cccc2c1C(=O)c1c(O)c3c(c(O)c1C2=O)C[C@@](O)(C(=O)CO)C[C@@H]3O[C@H]1C[C@H](NC(=O)[C@@H]2CCCN2C(=O)[C@@H](N)C(C)C)[C@H](O)[C@H](C)O1; experiment: as §1; outline: as §2
# [4] = substrate: N[C@@H](CC(=O)O)C(=O)N1CCC[C@H]1C(=O)Nc1ccc2ncccc2c1; experiment: as §1; outline: as §2
protein,measurement,setting,value
B1,Km,[1],56 µM
same,Vmax (nmol/hr/microg),[1],10
same,Km,[2],25 µM
same,Vmax (nmol/hr/microg),[2],32
same,Km,[3],15 µM
same,Vmax (nmol/hr/microg),[3],30
same,Km,[4],524 µM
same,Vmax (nmol/hr/microg),[4],70
